Data reported in ChEMBL document CHEMBL4138103, “Discovery of efficient stimulators for adult hippocampal neurogenesis based on scaffolds in dragon's blood” (Eur J Med Chem, 2017).
Calls of active or inactive are those of the source. No cut-off for these calls is given here.

Experiments:
[1] = Cytotoxicity against human SH-SY5Y cells assessed as cell survival at 1000 uM after 24 hrs by MTT assay relative to control; assay type: cell-based; details: read-out: Survival
Method in brief: (§1)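 SH-SY5Y human neuroblastoma cells seeded at 5 × 10⁴ cells/mL, incubated 24 h at 37 °C, then exposed to compounds at final concentrations of […] for 24 h. MTT added for a further 4 h at 37 °C. Absorbance read at 570 nm and reported as percent viability. Five parallel samples per condition.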

[2] = Cytotoxicity against human SH-SY5Y cells assessed as cell survival at 100 uM after 24 hrs by MTT assay relative to control; assay type: cell-based; details: read-out: Survival; method in brief: as §1
Rattus norvegicus [3] = test: In vivo neurogenic activity in Sprague-Dawley rat neural progenitor cells at 2.2 mg/kg, ip qd pretreated for 28 days followed by BrdU addition at 2 hrs interval for twice on day 29 measured after 24 hrs by BrdU incorporation assay; assay type: functional, organism-based
Method in brief: (§2)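 Male SD rats aged 10 weeks, acclimatized 7 days (11 weeks old at start), dosed ip once daily for 28 days with compound in soybean oil containing 10% ethanol; vehicle group received 10% ethanol in oil. On day 29, BrdU in saline given twice at 100 mg/kg, 2 h apart. Rats sacrificed 24 h after the last BrdU. BrdU+ cells in SGZ-GCL counted by DAB immunostaining of 30 µm cryosections; n = 8; mean ± SEM.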

[4] = Cytotoxicity against human SH-SY5Y cells assessed as cell survival at 500 uM after 24 hrs by MTT assay relative to control; assay type: cell-based; details: read-out: Survival; method in brief: as §1
Rattus norvegicus [5] = test: In vivo neurogenic activity in Sprague-Dawley rat neural progenitor cells at 0.5 mg/kg, ip qd pretreated for 28 days followed by BrdU addition at 2 hrs interval for twice on day 29 measured after 24 hrs by BrdU incorporation assay; assay type: functional, organism-based
Method in brief: (§3)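 Eleven-week-old SD male rats were dosed ip daily for 28 days in soybean oil with 10% ethanol, against a vehicle control. On day 29 BrdU 100 mg/kg was given twice, 2 h apart, and rats were sacrificed 24 h later. Sections were treated with HCl denaturation, BrdU antibody at 1:500 at 4 °C overnight and DAB detection. BrdU+ cells in the SGZ-GCL were counted, mean ± SEM, n = 8.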

Rattus norvegicus [6] = test: In vivo neurogenic activity in Sprague-Dawley rat neural progenitor cells at 4 mg/kg, ip qd pretreated for 28 days followed by BrdU addition at 2 hrs interval for twice on day 29 measured after 24 hrs by BrdU incorporation assay relative to control; assay type: functional; method in brief: as §2
Rattus norvegicus [7] = test: In vivo neurogenic activity in Sprague-Dawley rat neural progenitor cells at 0.5 to 4 mg/kg, ip qd pretreated for 28 days followed by BrdU addition at 2 hrs interval for twice on day 29 measured after 24 hrs by BrdU incorporation assay; assay type: functional, organism-based; method in brief: as §3
[8] = Drug uptake in mouse brain at 20 mg/kg, po via gavage by HPLC-MS/MS analysis; assay type: ADME, organism-based; details: in vivo, read-out: Drug uptake
Rattus norvegicus [9] = test: Effect on ERK expression in Sprague-Dawley rat adult hippocampus at 0.05 to 0.5 mg/kg, ip qd preincubated for 28 days followed by BrdU addition at 2 hrs interval for twice on day 29 measured at 28 days post BrdU pulse by immunoblot assay; assay type: functional, organism-based
Method in brief: (§4)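 Male SD rats (received at 10 weeks, acclimatized 7 days) were dosed ip once daily for 28 days. The compounds were given in soybean oil with 10% ethanol, and the vehicle group received 10% ethanol in oil. BrdU was given 100 mg/kg twice, 2 h apart, on day 29. Hippocampal tissue was taken 24 h or 28 days later. Lysates were made in RIPA with protease inhibitors and run on 12% SDS-PAGE. Akt, pAkt, ERK1/2 and pERK1/2 were immunoblotted and read by densitometry against GAPDH, normalized to vehicle = 1.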

Rattus norvegicus [10] = test: Downregulation of ERK phosphorylation in Sprague-Dawley rat adult hippocampus at 0.05 to 0.5 mg/kg, ip qd preincubated for 28 days followed by BrdU addition at 2 hrs interval for twice on day 29 measured at 28 days post BrdU pulse by immunoblot assay; assay type: functional, organism-based; method in brief: as §4
Rattus norvegicus [11] = test: In vivo neurogenic activity in Sprague-Dawley rat adult hippocampal at 0.5 mg/kg, ip qd preincubated for 28 days followed by BrdU addition at 2 hrs interval for twice at day 29 measured at 28 days post last dose by NeuN/BrdU double staining based immunohistochemistry assay relative to control; assay type: functional
Method in brief: (§5)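 SD male rats, 11 weeks old, were given compound ip daily for 28 days in 10% ethanol/soybean oil. On day 29 they received BrdU 100 mg/kg ip twice, 2 h apart, and were perfused 28 days after the last BrdU. Fixed 30 µm cryosections were co-stained for BrdU and NeuN by fluorescence. BrdU+ cells and the BrdU+NeuN+/BrdU+ fraction were counted against vehicle, mean ± SEM, n = 8.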

Rattus norvegicus [12] = test: In vivo neurogenic activity in Sprague-Dawley rat adult hippocampal at 0.05 mg/kg, ip qd preincubated for 28 days followed by BrdU addition at 2 hrs interval for twice at day 29 measured at 28 days post last dose by NeuN/BrdU double staining based immunohistochemistry assay relative to control; assay type: functional; method in brief: as §5
Rattus norvegicus [13] = test: Effect on AKT expression in Sprague-Dawley rat adult hippocampus at 0.05 to 0.5 mg/kg, ip qd preincubated for 28 days followed by BrdU addition at 2 hrs interval for twice on day 29 measured at 28 days post BrdU pulse by immunoblot assay; assay type: functional, organism-based; method in brief: as §4
Rattus norvegicus [14] = test: Downregulation of AKT phosphorylation in Sprague-Dawley rat adult hippocampus at 0.05 to 0.5 mg/kg, ip qd preincubated for 28 days followed by BrdU addition at 2 hrs interval for twice on day 29 measured at 28 days post BrdU pulse by immunoblot assay; assay type: functional, organism-based; method in brief: as §4
Rattus norvegicus [15] = test: Effect on ERK expression in Sprague-Dawley rat adult hippocampus at 0.5 to 4 mg/kg, ip qd preincubated for 28 days followed by BrdU addition at 2 hrs interval for twice on day 29 measured at 24 hrs post BrdU pulse by immunoblot assay; assay type: functional, organism-based; method in brief: as §4
Rattus norvegicus [16] = test: Downregulation of ERK phosphorylation in Sprague-Dawley rat adult hippocampus at 0.5 to 4 mg/kg, ip qd preincubated for 28 days followed by BrdU addition at 2 hrs interval for twice on day 29 measured at 24 hrs post BrdU pulse by immunoblot assay; assay type: functional, organism-based; details: in the assay text read “Upregulation” for “Downregulation”; method in brief: as §4
Rattus norvegicus [17] = test: Effect on AKT expression in Sprague-Dawley rat adult hippocampus at 0.5 to 4 mg/kg, ip qd preincubated for 28 days followed by BrdU addition at 2 hrs interval for twice on day 29 measured at 24 hrs post BrdU pulse by immunoblot assay; assay type: functional, organism-based; method in brief: as §4
Rattus norvegicus [18] = test: Downregulation of AKT phosphorylation in Sprague-Dawley rat adult hippocampus at 0.5 to 4 mg/kg, ip qd preincubated for 28 days followed by BrdU addition at 2 hrs interval for twice on day 29 measured at 24 hrs post BrdU pulse by immunoblot assay; assay type: functional, organism-based; details: in the assay text read “Upregulation” for “Downregulation”; method in brief: as §4

Structure (SMILES) | viability at 24 h, 1000 µM [1] | viability at 24 h, 100 µM [2] | Activity (Rattus norvegicus [3]) | viability at 24 h, 500 µM [4] | Activity (Rattus norvegicus [6]) | also measured
COc1ccc(C#Cc2ccc3c(c2)OCO3)cc1 | 63.8% | 75.9% | inactive | 69.1% | – | –
COc1cc(/C=C/c2ccc(OC(C)=O)cc2)cc(OC)c1 | 6.75% | 6.48% | – | 13.9% | Active | Activity (Rattus norvegicus [5]): inactive
O=C(Nc1ccc(/C=C/c2ccc3c(c2)OCO3)cc1)C1CC1 | 85.3% | 98.9% | – | 97.3% | – | fold change (FC) (Rattus norvegicus [6]): 2.2 - 3.5; Activity (Rattus norvegicus [7]): Active
COc1cccc(NCC(F)Cn2c3ccc(Br)cc3c3cc(Br)ccc32)c1 (centres undefined) | – | – | – | – | – | concentration [8]: 900 nM
CC(=O)Nc1cccc(C#Cc2ccc3c(c2)OCO3)c1 | 55.3% | 70.6% | inactive | 62.9% | – | –
CC(=O)Oc1ccc(/C=C/c2ccc3c(c2)OCO3)cc1 | 17.8% | 84.5% | inactive | 21.3% | – | –
CC(=O)Nc1ccc(CCc2ccc3c(c2)OCO3)cc1 | 68.8% | 90.3% | inactive | 79.4% | – | –
Oc1ccc(/C=C/c2ccc3c(c2)OCO3)cc1 | 14.4% | 39.5% | inactive | 20.1% | – | –
O=C(Nc1ccc(/C=C/c2ccc3c(c2)OCO3)cc1)c1ccccc1 | 85% | 98.6% | – | 99.3% | – | Activity (Rattus norvegicus [9]): Active; Activity (Rattus norvegicus [10]): Active; fold change (FC) (Rattus norvegicus [11]): 3.2; fold change (FC) (Rattus norvegicus [12]): 1.6; Activity (Rattus norvegicus [13]): Active; Activity (Rattus norvegicus [14]): Active; Activity (Rattus norvegicus [15]): Active; fold change (FC) (Rattus norvegicus [6]): 2.2 - 3.5; Activity (Rattus norvegicus [16]): Active; Activity (Rattus norvegicus [7]): Active; Activity (Rattus norvegicus [17]): Active; Activity (Rattus norvegicus [18]): Active
CC(=O)Nc1ccc(/C=C/c2ccc3c(c2)OCO3)cc1F | 75.1% | 86.7% | – | 82% | Active | –
CS(=O)(=O)Nc1ccc(/C=C/c2ccc3c(c2)OCO3)cc1 | 62.3% | 72.5% | – | 68.9% | – | fold change (FC) (Rattus norvegicus [6]): 2.2 - 3.5; Activity (Rattus norvegicus [7]): Active
CC(=O)N(C)c1ccc(/C=C/c2ccc3c(c2)OCO3)cc1 | 5.89% | 50.4% | – | 15.8% | inactive | –
N#Cc1ccc(/C=C/c2ccc3c(c2)OCO3)cc1 | 36.1% | 110% | – | 43.7% | Active | –
O=C(Nc1ccc(/C=C/c2ccc3c(c2)OCO3)cc1)c1cccs1 | 49.1% | 62.5% | – | 54.4% | Active | –
CC(C)C(=O)Nc1ccc(/C=C/c2ccc3c(c2)OCO3)cc1 | 42% | 50.9% | – | 48.4% | – | fold change (FC) (Rattus norvegicus [6]): 2.2 - 3.5; Activity (Rattus norvegicus [7]): Active
CCC(=O)Nc1ccc(/C=C/c2ccc3c(c2)OCO3)cc1 | 61.5% | 85.9% | Active | 80.6% | – | –
COc1ccc(OCC#Cc2ccc3c(c2)OCO3)cc1 | 36.3% | 44.1% | Active | 79.7% | – | –
O=C(Nc1ccc(/C=C/c2ccc3c(c2)OCO3)cc1)C(F)(F)F | 41.5% | 75.2% | – | 53.4% | inactive | –
COc1cc(/C=C/c2ccc(NC(C)=O)cc2)cc(OC)c1 | 45.2% | 54.5% | – | 48.5% | Active | –
CC(=O)Nc1ccc(C#Cc2ccc3c(c2)OCO3)cc1 | 35.2% | 63.2% | – | 51.3% | inactive | –
COc1cc(/C=C/c2ccc(O)cc2)cc(OC)c1 [PTEROSTILBENE] | 51.4% | -0.58% | – | 32.7% | Active | –
COc1ccc(/C=C/c2ccc(NC(C)=O)cc2)cc1 | 40.7% | 70% | inactive | 52.2% | – | –
COc1ccc(/C=C/c2ccc(NC(C)=O)cc2)cc1OC | 31.3% | 68% | inactive | 56.5% | – | –
